Results from different studies.
Route: oral

COc1ccc2c(c1OCc1ccccc1)C[C@@H](C(=O)O)N(C(=O)C(c1ccccc1)c1ccccc1)C2 — bioavailability (male beagle dog; plasma; 3 mg/kg): 39%
N#C[C@@]1(c2ccc3c(N)ncnn23)O[C@H](CO)[C@@H](O)[C@H]1O — bioavailability (dog; plasma; 5 mg/kg): 92%
C=CC(=O)Nc1cc(Nc2nccc(Nc3cc(Cl)c(F)cc3C(C)(C)O)n2)c(OC)cc1N1CC[C@@H](N(C)C)C1 — bioavailability (beagle dog; plasma; 1 mg/kg): 48.8%
C#Cc1cnc2nc(O)n(C(CC)CC)c2n1 — bioavailability (male beagle dog; plasma; 1 mg/kg): > 90%
Cc1cc(Nc2ccc(S(F)(F)(F)(F)F)cc2)n2nc(C(C)(F)F)nc2n1 — bioavailability (male beagle dog; plasma): ~20%
O=C(NCCN1CCCC1)c1cc(-c2ccc(CN3CCOCC3)cc2)nc2ccc(F)cc12 — bioavailability (male beagle dog; blood; 3 mg/kg): 46%
CC#Cc1cncc(-c2ccc3c(c2)[C@@]2(N=C(C)C(N)=N2)[C@]2(CC[C@H](OC)CC2)C3)c1 — bioavailability (male beagle dog; plasma; 3 µmol/kg): 80%
Oc1c(-n2ccnn2)cnn1-c1cc(N2CCOCC2)ncn1 — bioavailability (female dog; plasma; 1.5 mg/kg): 71%
Fc1ccc(Nc2n[nH]c3cccnc23)cc1Cl — bioavailability (dog; plasma): 36%
